Experiments:
Cannabinoid receptor 2 [1] = target: T1, Cannabinoid receptor 2 (Rattus norvegicus, UniProt Q9QZN9); assay: Displacement of [3H]CP-55940 from rat recombinant CB2 receptor expressed in HEK293 cells after 90 mins; type: cell-based
T1 sequence (Q9QZN9 whole entry): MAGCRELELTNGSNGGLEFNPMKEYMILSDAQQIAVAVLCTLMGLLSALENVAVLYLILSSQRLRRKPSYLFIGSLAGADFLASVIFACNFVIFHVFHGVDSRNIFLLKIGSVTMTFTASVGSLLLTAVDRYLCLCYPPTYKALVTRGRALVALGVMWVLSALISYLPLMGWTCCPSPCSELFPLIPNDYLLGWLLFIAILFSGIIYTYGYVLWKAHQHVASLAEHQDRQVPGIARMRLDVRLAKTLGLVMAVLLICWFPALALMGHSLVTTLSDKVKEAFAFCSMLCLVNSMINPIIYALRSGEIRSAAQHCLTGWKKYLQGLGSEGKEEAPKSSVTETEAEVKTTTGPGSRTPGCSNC
Summary of the method: (§1)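 Competitive binding: [³H]CP-55,940 displaced from membranes of HEK 293 cells stably transfected with human or rat CB₂, or CHO cells stably transfected with human or rat CB₁. Reported as pKi. Determinations >2 (duplicate of duplicate).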

Cannabinoid receptor 2 [2] = target: T2, Cannabinoid receptor 2 (Homo sapiens, UniProt P34972); assay: Agonist activity at human recombinant CB2 receptor expressed in HEK293 cells co-expressing chimeric Gaq/o protein by FLIPR assay; type: functional, cell-based
T2 sequence (P34972 whole entry): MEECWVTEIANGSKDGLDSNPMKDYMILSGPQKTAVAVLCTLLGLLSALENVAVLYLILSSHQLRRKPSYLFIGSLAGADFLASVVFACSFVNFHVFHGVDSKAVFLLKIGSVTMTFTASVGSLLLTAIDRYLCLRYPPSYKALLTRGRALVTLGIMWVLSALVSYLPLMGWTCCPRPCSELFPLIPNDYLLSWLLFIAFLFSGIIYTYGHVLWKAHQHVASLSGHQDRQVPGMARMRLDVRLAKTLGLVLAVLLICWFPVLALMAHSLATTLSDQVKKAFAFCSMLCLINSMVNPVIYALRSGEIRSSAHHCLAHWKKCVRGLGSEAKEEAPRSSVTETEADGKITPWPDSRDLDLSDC
Summary of the method: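 FLIPR functional assay in HEK 293 cells stably co-expressing chimeric Gαq/o protein and the CB receptor. Net peak evoked response was compared with the peak response to CP-55,940.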

Cannabinoid receptor 2 [3] = target: T2, Cannabinoid receptor 2; assay: Displacement of [3H]CP-55940 from human recombinant CB2 receptor expressed in HEK293 cells after 90 mins; type: cell-based; summary of the method: as §1
Cannabinoid receptor 1 [4] = target: T3, Cannabinoid receptor 1 (Homo sapiens, UniProt P21554); assay: Displacement of [3H]CP-55940 from human recombinant CB1 receptor expressed in CHO cells after 90 mins; type: cell-based; summary of the method: as §1
T3 sequence (P21554 whole entry): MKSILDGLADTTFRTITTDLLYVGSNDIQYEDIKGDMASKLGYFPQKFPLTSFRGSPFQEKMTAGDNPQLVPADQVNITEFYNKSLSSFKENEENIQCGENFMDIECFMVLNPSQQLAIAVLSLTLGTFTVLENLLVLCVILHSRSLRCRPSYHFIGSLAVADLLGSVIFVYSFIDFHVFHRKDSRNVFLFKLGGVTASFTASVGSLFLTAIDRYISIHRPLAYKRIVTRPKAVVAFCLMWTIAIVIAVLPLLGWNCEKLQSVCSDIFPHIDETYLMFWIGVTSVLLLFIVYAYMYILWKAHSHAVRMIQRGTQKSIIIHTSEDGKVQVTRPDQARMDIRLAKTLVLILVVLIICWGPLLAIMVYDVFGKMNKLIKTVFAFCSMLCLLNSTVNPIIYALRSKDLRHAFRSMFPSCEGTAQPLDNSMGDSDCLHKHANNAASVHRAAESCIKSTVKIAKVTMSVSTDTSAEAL

Cannabinoid receptor 1 [5] = target: T4, Cannabinoid receptor 1 (Rattus norvegicus, UniProt P20272); assay: Agonist activity at rat recombinant CB1 receptor expressed in HEK293 cells assessed as inhibition of forskolin-induced cAMP production after 20 mins by ELISA; type: functional, cell-based
T4 sequence (P20272 whole entry): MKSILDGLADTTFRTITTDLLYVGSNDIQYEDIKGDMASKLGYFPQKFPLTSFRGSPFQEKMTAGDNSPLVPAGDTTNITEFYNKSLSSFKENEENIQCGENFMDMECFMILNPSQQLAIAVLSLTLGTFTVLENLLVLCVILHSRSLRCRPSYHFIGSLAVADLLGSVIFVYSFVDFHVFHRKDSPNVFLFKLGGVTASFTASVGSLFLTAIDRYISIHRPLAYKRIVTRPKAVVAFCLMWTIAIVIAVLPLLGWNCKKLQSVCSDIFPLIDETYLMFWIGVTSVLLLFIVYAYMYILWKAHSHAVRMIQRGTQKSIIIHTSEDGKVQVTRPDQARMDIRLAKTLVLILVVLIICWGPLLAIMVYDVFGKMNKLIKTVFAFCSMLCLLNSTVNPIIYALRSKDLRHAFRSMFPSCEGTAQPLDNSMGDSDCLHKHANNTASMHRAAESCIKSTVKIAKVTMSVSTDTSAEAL
Summary of the method: (§2)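 cAMP assay in HEK 293 cells stably expressing the relevant CB receptor, with a fixed concentration of forskolin. cAMP was quantified by ELISA. Activation is given as percent of the CP-55,940 control response.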

Cannabinoid receptor 2 [6] = target: T1, Cannabinoid receptor 2; assay: Agonist activity at rat recombinant CB2 receptor expressed in HEK293 cells assessed as inhibition of forskolin-induced cAMP production after 20 mins by ELISA; type: functional, cell-based; summary of the method: as §2
Cannabinoid receptor 2 [7] = target: T2, Cannabinoid receptor 2; assay: Agonist activity at human recombinant CB2 receptor expressed in HEK293 cells assessed as inhibition of forskolin-induced cAMP production after 20 mins by ELISA; type: functional, cell-based; summary of the method: as §2
Cannabinoid receptor 1 [8] = target: T3, Cannabinoid receptor 1; assay: Agonist activity at human recombinant CB1 receptor expressed in HEK293 cells assessed as inhibition of forskolin-induced cAMP production after 20 mins by ELISA; type: functional, cell-based; summary of the method: as §2
[9] = target: T5, Cannabinoid receptor 2 (Rattus norvegicus) (UniProt Q9QZN9); assay: Agonist activity at rat recombinant CB2 receptor expressed in HEK293 cells assessed as inhibition of forskolin-induced cAMP production after 20 mins by ELISA relative to CP55940; type: functional, cell-based; summary of the method: as §2
T5 sequence (whole entry): T1 sequence (Q9QZN9 whole entry)

Cannabinoid receptor 1 [10] = target: T4, Cannabinoid receptor 1; assay: Displacement of [3H]CP-55940 from rat recombinant CB1 receptor expressed in CHO cells after 90 mins; type: cell-based; summary of the method: as §1
Rattus norvegicus = assay: Neurotoxicity in rat assessed as decrease in spontaneous locomotory activity at 1 umol/kg, ip after 30 mins; type: toxicity, organism-based; design: scale not given: the % may be the effect or the level left; settings: in vivo, 0.5 h
Summary of the method: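 Given intraperitoneally 30 min before testing; horizontal locomotor activity was recorded and compared across doses.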

SMILES	Ki (Cannabinoid receptor 2 [1]) [nM]	IC50 (Cannabinoid receptor 2 [2]) [nM]	Ki (Cannabinoid receptor 2 [3]) [nM]	Ki (Cannabinoid receptor 1 [4]) [nM]	IC50 (Cannabinoid receptor 1 [5]) [nM]	IC50 (Cannabinoid receptor 2 [6]) [nM]	IC50 (Cannabinoid receptor 2 [7]) [nM]	IC50 (Cannabinoid receptor 1 [8]) [nM]	Imax [9] [%]	Ki (Cannabinoid receptor 1 [10]) [nM]	Activity (Rattus norvegicus) [%]
CCCNC(=O)c1c(NC(=O)C23CC4CC(CC2C4)C3)sc2c1CCN(C)C2	5.89	> 10000	91.2	> 10000							
O=C(c1c(NC(=O)C23CC4CC(CC2C4)C3)sc2c1CCOC2)N1CC(F)(F)C1	46.8	5.62	5.62	3390	229	9.55	0.2	550	53	66.1	
CCCNC(=O)c1c(NC(=O)C23CC4CC(CC(C4)O2)C3)sc2c1CCOC2	490		257	> 10000							
O=C(CCCN1CCC(O)(c2ccc(Cl)cc2)CC1)c1ccc(F)cc1 [HALOPERIDOL]											68
CCCNC(=O)c1c(NC(=O)c2c(F)cccc2C(F)(F)F)sc2c1CCOC2	331		105	> 10000							
CCNC(=O)c1c(NC(=O)C23CC4CC(CC2C4)C3)sc2c1CCOC2	295		214	> 10000							
CCCNC(=O)c1c(NC(=O)C2C(C)(C)C2(C)C)sc2c1CCOC2	4.37	52.5	91.2	> 10000		> 10000	1			191	
